Experimental data: ChEMBL document CHEMBL3734760 (Bioorg Med Chem Lett, 2015)

Columns and labels:
Prolyl endopeptidase FAP = molecular target: T1, Prolyl endopeptidase FAP (Bos taurus, UniProt A5D7B7); assay: Inhibition of bovine serum FAP
T1 sequence (A5D7B7 whole entry): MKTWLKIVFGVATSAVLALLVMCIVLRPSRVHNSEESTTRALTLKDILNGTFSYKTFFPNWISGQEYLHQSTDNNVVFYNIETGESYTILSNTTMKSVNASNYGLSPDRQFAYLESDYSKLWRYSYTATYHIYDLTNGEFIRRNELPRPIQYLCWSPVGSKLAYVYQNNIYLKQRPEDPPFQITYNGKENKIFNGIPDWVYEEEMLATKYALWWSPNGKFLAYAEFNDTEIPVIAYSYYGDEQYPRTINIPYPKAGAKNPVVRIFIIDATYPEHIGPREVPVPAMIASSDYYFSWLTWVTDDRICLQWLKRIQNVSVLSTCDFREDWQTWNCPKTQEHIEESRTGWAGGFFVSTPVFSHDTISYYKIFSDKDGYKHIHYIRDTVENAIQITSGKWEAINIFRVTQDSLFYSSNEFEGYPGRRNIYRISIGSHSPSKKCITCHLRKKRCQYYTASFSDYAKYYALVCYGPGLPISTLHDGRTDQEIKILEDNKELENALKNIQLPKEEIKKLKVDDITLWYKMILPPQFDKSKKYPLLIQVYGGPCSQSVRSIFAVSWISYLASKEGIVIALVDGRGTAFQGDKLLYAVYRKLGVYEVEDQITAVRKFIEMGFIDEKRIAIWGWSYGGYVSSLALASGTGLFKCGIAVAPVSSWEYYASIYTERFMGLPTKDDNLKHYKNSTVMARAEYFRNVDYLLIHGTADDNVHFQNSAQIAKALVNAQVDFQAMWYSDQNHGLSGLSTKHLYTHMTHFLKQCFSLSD

[1] = molecular target: Voltage-dependent L-type calcium channel subunit alpha-1C (Homo sapiens, UniProt Q13936); assay: […]
[2] = molecular target: Voltage-gated inwardly rectifying potassium channel KCNH2 (Homo sapiens, UniProt Q12809); assay: Inhibition of human ERG assessed as reduction in IKr current
Canis familiaris = assay: Dose normalized AUC in dog at 1 mg/kg, iv and 2 mg/kg, po; format: ADME, organism-based, Canis lupus familiaris; details: in vivo
Procedure, shortened: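 Dogs were dosed 1 mg/kg iv and 2 mg/kg po. AUC is reported normalized to dose in µM h/mg/kg.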

Dipeptidyl peptidase 2 = Dipeptidyl peptidase 2 (Homo sapiens, UniProt Q9UHL4); assay: Inhibition of N-terminal FLAG tagged human QPP expressed in Sf9 cells using Nle-Pro-AMC substrate after 30 mins by plate reader analysis
Dipeptidyl peptidase 8 = Dipeptidyl peptidase 8 (Homo sapiens, UniProt Q6V1X1); assay: Inhibition of C-terminal His-tagged DPP8 (unknown origin) expressed in COS7 cells using H-Ala-Pro-pNA substrate preincubated for 15 mins; format: cell-based, COS-7
[3] = Half life in rat at 1 mg/kg, iv and 2 mg/kg, po; format: ADME, organism-based; details: in vivo
Procedure, shortened: (§1)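 Rats received 1 mg/kg iv plus 2 mg/kg po, or 0.4 mg/kg iv alone. Plasma clearance is reported in ml/min/kg, half-life in h, and AUC normalized to dose in µM h/mg/kg.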

[4] = Plasma clearance in rat at 1 mg/kg, iv and 2 mg/kg, po; format: ADME, organism-based; procedure, shortened: as §1
Rattus norvegicus = assay: Dose normalized AUC in rat at 1 mg/kg, iv and 2 mg/kg, po; format: ADME, organism-based; details: in vivo; procedure, shortened: as §1
[5] = Oral bioavailability in rat at 2 mg/kg; format: ADME, organism-based; details: in vivo; procedure, shortened: as §1
[6] = Plasma clearance in dog at 1 mg/kg, iv and 2 mg/kg, po; format: ADME, organism-based, Canis lupus familiaris
[7] = Half life in dog at 1 mg/kg, iv and 2 mg/kg, po; format: ADME, organism-based, Canis lupus familiaris; details: in vivo
[8] = Oral bioavailability in dog at 2 mg/kg; format: ADME, organism-based, Canis lupus familiaris; details: in vivo

Dipeptidyl peptidase 8, sequence (Q6V1X1 whole entry): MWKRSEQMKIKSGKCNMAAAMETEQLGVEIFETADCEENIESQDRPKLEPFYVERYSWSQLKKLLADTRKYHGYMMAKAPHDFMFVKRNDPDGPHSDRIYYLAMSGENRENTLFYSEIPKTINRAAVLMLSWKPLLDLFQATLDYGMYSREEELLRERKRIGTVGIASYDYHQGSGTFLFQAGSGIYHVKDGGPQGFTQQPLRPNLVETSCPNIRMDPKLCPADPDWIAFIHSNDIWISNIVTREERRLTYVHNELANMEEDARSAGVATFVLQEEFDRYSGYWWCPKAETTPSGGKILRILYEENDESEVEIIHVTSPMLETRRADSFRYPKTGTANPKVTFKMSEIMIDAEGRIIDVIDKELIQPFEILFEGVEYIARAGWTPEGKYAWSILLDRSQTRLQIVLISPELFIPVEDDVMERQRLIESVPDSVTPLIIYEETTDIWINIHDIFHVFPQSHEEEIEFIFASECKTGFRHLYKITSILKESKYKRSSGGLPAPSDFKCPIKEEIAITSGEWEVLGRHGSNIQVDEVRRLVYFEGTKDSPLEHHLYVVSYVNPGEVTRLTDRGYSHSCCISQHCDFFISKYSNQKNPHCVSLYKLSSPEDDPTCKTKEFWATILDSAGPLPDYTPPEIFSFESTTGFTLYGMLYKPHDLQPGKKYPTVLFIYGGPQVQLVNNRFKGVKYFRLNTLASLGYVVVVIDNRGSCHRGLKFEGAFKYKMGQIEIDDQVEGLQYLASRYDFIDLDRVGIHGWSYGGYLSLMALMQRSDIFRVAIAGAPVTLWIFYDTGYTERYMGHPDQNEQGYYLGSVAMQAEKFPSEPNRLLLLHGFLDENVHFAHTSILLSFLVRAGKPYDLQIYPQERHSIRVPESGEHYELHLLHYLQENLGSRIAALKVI
Voltage-dependent L-type calcium channel subunit alpha-1C, sequence (Q13936 whole entry): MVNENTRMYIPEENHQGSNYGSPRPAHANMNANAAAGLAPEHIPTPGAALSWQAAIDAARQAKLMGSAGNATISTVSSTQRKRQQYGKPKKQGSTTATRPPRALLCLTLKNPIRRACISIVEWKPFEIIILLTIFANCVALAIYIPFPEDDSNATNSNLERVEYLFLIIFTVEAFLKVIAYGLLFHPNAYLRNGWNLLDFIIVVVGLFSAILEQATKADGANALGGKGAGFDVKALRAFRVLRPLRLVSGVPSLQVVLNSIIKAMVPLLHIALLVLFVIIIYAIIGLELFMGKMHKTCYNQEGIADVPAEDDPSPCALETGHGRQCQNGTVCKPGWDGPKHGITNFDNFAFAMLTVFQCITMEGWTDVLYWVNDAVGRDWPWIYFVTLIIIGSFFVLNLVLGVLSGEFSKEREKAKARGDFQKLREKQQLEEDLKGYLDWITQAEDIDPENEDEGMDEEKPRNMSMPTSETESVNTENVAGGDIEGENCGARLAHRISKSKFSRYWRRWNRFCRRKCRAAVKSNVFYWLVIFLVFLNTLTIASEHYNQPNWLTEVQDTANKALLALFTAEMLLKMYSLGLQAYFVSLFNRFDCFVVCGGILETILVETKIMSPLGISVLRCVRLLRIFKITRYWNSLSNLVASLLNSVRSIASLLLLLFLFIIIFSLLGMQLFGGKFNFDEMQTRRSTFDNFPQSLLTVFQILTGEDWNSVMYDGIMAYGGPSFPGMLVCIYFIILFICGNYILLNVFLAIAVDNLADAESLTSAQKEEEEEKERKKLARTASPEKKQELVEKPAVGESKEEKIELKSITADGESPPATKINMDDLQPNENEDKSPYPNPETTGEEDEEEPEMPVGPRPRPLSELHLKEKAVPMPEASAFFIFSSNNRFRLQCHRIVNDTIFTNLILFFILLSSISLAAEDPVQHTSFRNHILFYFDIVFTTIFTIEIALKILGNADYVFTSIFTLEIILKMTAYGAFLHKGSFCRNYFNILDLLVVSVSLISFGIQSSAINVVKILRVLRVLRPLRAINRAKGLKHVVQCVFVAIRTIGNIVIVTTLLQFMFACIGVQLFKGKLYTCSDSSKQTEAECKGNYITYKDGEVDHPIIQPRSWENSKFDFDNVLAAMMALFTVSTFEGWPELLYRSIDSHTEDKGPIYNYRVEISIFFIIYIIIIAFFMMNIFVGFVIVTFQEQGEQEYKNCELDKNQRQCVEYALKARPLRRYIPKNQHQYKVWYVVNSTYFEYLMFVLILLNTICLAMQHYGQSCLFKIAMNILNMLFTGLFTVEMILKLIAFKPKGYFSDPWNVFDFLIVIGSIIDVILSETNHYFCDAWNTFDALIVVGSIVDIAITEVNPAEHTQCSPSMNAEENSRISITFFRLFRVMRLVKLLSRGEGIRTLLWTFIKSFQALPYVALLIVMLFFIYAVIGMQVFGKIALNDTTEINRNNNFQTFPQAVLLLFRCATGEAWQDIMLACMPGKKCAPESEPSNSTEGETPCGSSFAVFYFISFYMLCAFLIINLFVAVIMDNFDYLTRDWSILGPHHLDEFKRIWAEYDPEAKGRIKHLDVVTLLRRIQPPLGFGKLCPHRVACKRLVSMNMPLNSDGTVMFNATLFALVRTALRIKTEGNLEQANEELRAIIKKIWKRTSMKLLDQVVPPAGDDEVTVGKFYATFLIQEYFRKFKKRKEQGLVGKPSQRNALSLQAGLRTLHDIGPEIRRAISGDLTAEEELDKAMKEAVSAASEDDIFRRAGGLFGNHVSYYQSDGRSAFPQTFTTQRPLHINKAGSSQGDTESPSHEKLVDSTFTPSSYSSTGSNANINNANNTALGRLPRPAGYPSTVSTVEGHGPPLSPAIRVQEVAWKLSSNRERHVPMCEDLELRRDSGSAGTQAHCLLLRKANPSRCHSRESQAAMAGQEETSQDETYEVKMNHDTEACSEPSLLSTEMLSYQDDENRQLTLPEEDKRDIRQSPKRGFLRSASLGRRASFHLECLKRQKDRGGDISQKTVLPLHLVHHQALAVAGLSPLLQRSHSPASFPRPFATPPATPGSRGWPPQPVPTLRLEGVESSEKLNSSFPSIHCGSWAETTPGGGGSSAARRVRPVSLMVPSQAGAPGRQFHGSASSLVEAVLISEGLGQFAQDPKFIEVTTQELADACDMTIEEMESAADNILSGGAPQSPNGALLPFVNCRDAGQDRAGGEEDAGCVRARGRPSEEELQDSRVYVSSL
Voltage-gated inwardly rectifying potassium channel KCNH2, sequence (Q12809 whole entry): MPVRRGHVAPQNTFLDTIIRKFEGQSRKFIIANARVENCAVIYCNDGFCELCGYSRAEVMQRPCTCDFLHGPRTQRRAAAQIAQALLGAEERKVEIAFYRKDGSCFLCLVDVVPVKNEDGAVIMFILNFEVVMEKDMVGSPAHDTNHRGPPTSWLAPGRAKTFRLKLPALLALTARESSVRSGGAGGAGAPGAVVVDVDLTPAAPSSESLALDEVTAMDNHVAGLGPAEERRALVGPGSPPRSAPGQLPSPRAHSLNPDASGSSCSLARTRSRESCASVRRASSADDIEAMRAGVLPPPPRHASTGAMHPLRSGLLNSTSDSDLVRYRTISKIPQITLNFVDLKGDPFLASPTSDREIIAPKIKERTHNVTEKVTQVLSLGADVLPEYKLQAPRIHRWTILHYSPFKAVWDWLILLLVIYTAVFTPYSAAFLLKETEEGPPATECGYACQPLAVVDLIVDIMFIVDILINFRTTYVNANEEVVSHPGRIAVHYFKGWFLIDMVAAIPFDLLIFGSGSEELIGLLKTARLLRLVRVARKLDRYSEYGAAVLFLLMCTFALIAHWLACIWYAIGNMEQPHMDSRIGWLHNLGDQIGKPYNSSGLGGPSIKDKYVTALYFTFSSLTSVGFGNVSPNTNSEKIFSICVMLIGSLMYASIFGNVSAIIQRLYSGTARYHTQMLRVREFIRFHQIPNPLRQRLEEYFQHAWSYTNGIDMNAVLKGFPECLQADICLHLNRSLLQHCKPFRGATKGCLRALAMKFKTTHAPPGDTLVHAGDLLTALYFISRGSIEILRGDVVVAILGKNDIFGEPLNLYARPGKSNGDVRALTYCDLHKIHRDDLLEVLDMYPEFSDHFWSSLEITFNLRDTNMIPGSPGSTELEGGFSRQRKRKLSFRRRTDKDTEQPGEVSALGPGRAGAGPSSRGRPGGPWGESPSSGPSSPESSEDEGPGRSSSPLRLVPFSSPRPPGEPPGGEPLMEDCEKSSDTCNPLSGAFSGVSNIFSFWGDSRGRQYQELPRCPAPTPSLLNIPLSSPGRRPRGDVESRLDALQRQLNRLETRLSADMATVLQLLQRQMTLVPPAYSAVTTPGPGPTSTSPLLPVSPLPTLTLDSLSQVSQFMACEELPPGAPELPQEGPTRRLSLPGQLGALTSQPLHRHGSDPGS

| SMILES | IC50 (Prolyl endopeptidase FAP) | IC50 (Dipeptidyl peptidase 2) | IC50 (Dipeptidyl peptidase 8) | half-life [3] | clearance [4] | AUC/dose (Rattus norvegicus) | further results |
| --- | --- | --- | --- | --- | --- | --- | --- |
| N[C@H]1C[C@@H](N2Cc3cn[nH]c3C2)CO[C@@H]1c1cc(F)ccc1F | > 100 µM | – | – | – | – | – | IC50 [1]: > 30 µM; IC50 [2]: > 30 µM; AUC/dose (Canis familiaris): 16 µM·h/mg/kg |
| N[C@H]1C[C@@H](N2Cc3cnn(S(=O)(=O)C4CCCC4)c3C2)CO[C@@H]1c1cc(F)ccc1F | 26 µM | > 100 µM | > 100 µM | 0.5 h | 96 mL/min/kg | 0.4 µM·h/mg/kg | – |
| CS(=O)(=O)Nc1n[nH]c2c1CN([C@H]1CO[C@H](c3cc(F)ccc3F)[C@@H](N)C1)C2 | 8.8 µM | > 100 µM | > 100 µM | 2 h | 16 mL/min/kg | 2.5 µM·h/mg/kg | – |
| CCS(=O)(=O)Nc1n[nH]c2c1CN([C@H]1CO[C@H](c3cc(F)ccc3F)[C@@H](N)C1)C2 | 32 µM | – | – | 2.1 h | 12 mL/min/kg | 3.4 µM·h/mg/kg | – |
| CCCS(=O)(=O)n1cc2c(n1)CN([C@H]1CO[C@H](c3cc(F)ccc3F)[C@@H](N)C1)C2 | > 100 µM | > 100 µM | > 100 µM | – | – | – | – |
| N[C@H]1C[C@@H](N2Cc3[nH]nc(NC(=O)C4CC4)c3C2)CO[C@@H]1c1cc(F)ccc1F | 22 µM | > 100 µM | > 100 µM | 5.5 h | 64 mL/min/kg | 0.6 µM·h/mg/kg | – |
| N[C@H]1C[C@@H](N2Cc3[nH]nc(NS(=O)(=O)C4CC4)c3C2)CO[C@@H]1c1cc(F)ccc1F | 3.8 µM | > 100 µM | – | 1.5 h | 24 mL/min/kg | 1.6 µM·h/mg/kg | – |
| N[C@H]1C[C@@H](N2Cc3[nH]nc(NC(=O)c4nccs4)c3C2)CO[C@@H]1c1cc(F)ccc1F | 40 µM | – | – | – | – | – | – |
| CCS(=O)(=O)n1cc2c(n1)CN([C@H]1CO[C@H](c3cc(F)ccc3F)[C@@H](N)C1)C2 | 69 µM | > 100 µM | > 100 µM | 5.2 h | 1.6 mL/min/kg | 22 µM·h/mg/kg | IC50 [1]: > 30 µM; bioavailability [5]: 84%; IC50 [2]: > 60 µM; clearance [6]: 3.3 mL/min/kg; half-life [7]: 13 h; AUC/dose (Canis familiaris): 25 µM·h/mg/kg; bioavailability [8]: 100% |
| N[C@H]1C[C@@H](N2Cc3cn(S(=O)(=O)C4CC4)nc3C2)CO[C@@H]1c1cc(F)ccc1F | > 100 µM | – | > 100 µM | 6.2 h | 0.9 mL/min/kg | 47 µM·h/mg/kg | IC50 [1]: > 30 µM; clearance [6]: 1.6 mL/min/kg; half-life [7]: 17 h; AUC/dose (Canis familiaris): 25 µM·h/mg/kg; bioavailability [8]: 90% |
| N[C@H]1C[C@@H](N2Cc3[nH]nc(NS(=O)(=O)Cc4ccncc4)c3C2)CO[C@@H]1c1cc(F)ccc1F | 60 µM | – | > 100 µM | – | – | – | – |
| N[C@H]1C[C@@H](N2Cc3[nH]nc(NS(=O)(=O)CC(F)(F)F)c3C2)CO[C@@H]1c1cc(F)ccc1F | 32 µM | > 100 µM | > 100 µM | – | – | – | – |
| CC(C)S(=O)(=O)c1n[nH]c2c1CN([C@H]1CO[C@H](c3cc(F)ccc3F)[C@@H](N)C1)C2 | 16 µM | > 100 µM | > 100 µM | – | – | – | – |
| N[C@H]1C[C@@H](N2Cc3[nH]nc(S(=O)(=O)c4ccccc4)c3C2)CO[C@@H]1c1cc(F)ccc1F | 14 µM | – | – | – | – | – | – |
| Cn1cnc(S(=O)(=O)n2ncc3c2CN([C@H]2CO[C@H](c4cc(F)ccc4F)[C@@H](N)C2)C3)c1 | 45 µM | – | – | – | – | – | – |
| CC(C)S(=O)(=O)n1cc2c(n1)CN([C@H]1CO[C@H](c3cc(F)ccc3F)[C@@H](N)C1)C2 | > 100 µM | > 100 µM | > 100 µM | 1.3 h | 7 mL/min/kg | 5.6 µM·h/mg/kg | bioavailability [5]: 93% |
| CS(=O)(=O)c1n[nH]c2c1CN([C@H]1CO[C@H](c3cc(F)ccc3F)[C@@H](N)C1)C2 | 20 µM | > 100 µM | – | – | – | – | – |
| N[C@H]1C[C@@H](N2Cc3[nH]nc(NC(=O)c4ccncc4)c3C2)CO[C@@H]1c1cc(F)ccc1F | 27 µM | > 100 µM | – | – | – | – | – |
| N[C@H]1C[C@@H](N2Cc3cn(S(=O)(=O)c4cccc(C(F)(F)F)c4)nc3C2)CO[C@@H]1c1cc(F)ccc1F | > 100 µM | > 100 µM | – | – | – | – | – |
| N[C@H]1C[C@@H](N2Cc3cn(S(=O)(=O)C4CCCC4)nc3C2)CO[C@@H]1c1cc(F)ccc1F | 50 µM | – | – | 1.5 h | 41 mL/min/kg | 0.9 µM·h/mg/kg | – |
| CCC(=O)Nc1n[nH]c2c1CN([C@H]1CO[C@H](c3cc(F)ccc3F)[C@@H](N)C1)C2 | 47 µM | > 100 µM | > 100 µM | 2.2 h | 60 mL/min/kg | 0.7 µM·h/mg/kg | – |
| N[C@H]1C[C@@H](N2Cc3[nH]nc(NS(=O)(=O)c4c[nH]cn4)c3C2)CO[C@@H]1c1cc(F)ccc1F | 6.3 µM | – | – | – | – | – | – |
| N[C@H]1C[C@@H](N2Cc3cn(S(=O)(=O)C(F)(F)F)nc3C2)CO[C@@H]1c1cc(F)ccc1F | > 100 µM | > 100 µM | > 100 µM | – | – | – | – |
| N[C@H]1C[C@@H](N2Cc3cnn(S(=O)(=O)C4CC4)c3C2)CO[C@@H]1c1cc(F)ccc1F | 54 µM | – | > 100 µM | 1.6 h | 24 mL/min/kg | 1.7 µM·h/mg/kg | bioavailability [5]: 79% |
| Cn1cnc(S(=O)(=O)n2cc3c(n2)CN([C@H]2CO[C@H](c4cc(F)ccc4F)[C@@H](N)C2)C3)c1 | 95 µM | – | – | – | – | – | – |
| N[C@H]1C[C@@H](N2Cc3cn(S(=O)(=O)c4ccccc4)nc3C2)CO[C@@H]1c1cc(F)ccc1F | > 100 µM | – | – | – | – | – | – |
| CS(=O)(=O)n1cc2c(n1)CN([C@H]1CO[C@H](c3cc(F)ccc3F)[C@@H](N)C1)C2 [OMARIGLIPTIN] | > 100 µM | > 100 µM | > 100 µM | – | – | 48 µM·h/mg/kg | IC50 [1]: > 30 µM; clearance [6]: 0.9 mL/min/kg; half-life [7]: 22 h; AUC/dose (Canis familiaris): 54 µM·h/mg/kg; bioavailability [8]: 100% |
